# According to ChEMBL document CHEMBL4350961, “Discovery of Pyrrolo[3,2- d]pyrimidin-4-one Derivatives as a New Class of Potent and Cell-Active Inhibitors of P300/CBP-Associated Factor Bromodomain” (J Med Chem, 2019):
# Calls of active or inactive are those of the source. The rule behind the calls is not given here.
# Key:
# [1] = molecular target: Nucleosome-remodeling factor subunit BPTF (Homo sapiens, UniProt Q12830); assay: Binding affinity to human N-terminal His-tagged FALZ by isothermal titration calorimetry
# Method in brief: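 Bromodomain (His-tag removed by TEV for PCAF and GCN5) in the syringe, ligand in the cell. One 0.4 μL injection, then 19 of 2 μL. Dilution heat subtracted; KD from an independent single-site binding model.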
# [2] = molecular target: Bromodomain adjacent to zinc finger domain protein 2A (Homo sapiens) (UniProt Q9UIF9); assay: Binding affinity to human partial length BAZ2A (M1792 to L1905 residues) expressed in bacterial expression system at 1 uM by BROMOscan assay
# Method in brief: (§1)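 BROMOscan bromodomain cross-screen run by an outside service, compound at 1 µM against 32 recombinant bromodomains. Binding given as percent of control.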
# Peregrin (Homo sapiens) = Peregrin (Homo sapiens) (UniProt P55201); assay: Binding affinity to human partial length BRPF1 (E627 to G740 residues) expressed in bacterial expression system at 1 uM by BROMOscan assay; method in brief: as §1
# [3] = molecular target: Histone acetyltransferase p300 (Homo sapiens) (UniProt Q09472); assay: Binding affinity to human partial length EP300 (A1040 to G1161 residues) expressed in bacterial expression system at 1 uM by BROMOscan assay; method in brief: as §1
# Mus musculus = species: Mus musculus; assay: Inhibition of recombinant mouse ABL L782P/G784R/W785L/L786V mutant (27 to end residues) at 10 uM using EAIYAAPFAKKK as substrate measured after 40 mins in presence of [gamma33P]ATP by scintillation counting method
# [4] = Half life in Sprague-Dawley rat at 10 mg/kg, po administered via gavage by LC-MS/MS analysis; format: ADME, organism-based; settings: in vivo
# Method in brief: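 Male Sprague-Dawley rats, 6–8 weeks old, given a single 10 mg/kg dose by oral gavage (vehicle 2.5% ethanol, 2.5% tween-80 in saline, pH 7.0). Serial jugular blood samples taken and centrifuged to plasma. Plasma protein-precipitated with acetonitrile containing internal standard, then analysed by LC-MS/MS. Noncompartmental fit gave T1/2.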
# [5] = molecular target: Aurora kinase C (Homo sapiens) (UniProt Q9UQB9); assay: Inhibition of recombinant human AURKC (35 to end residues) at 10 uM using AKRRRLSSLRA as substrate measured after 40 mins in presence of [gamma33P]ATP by scintillation counting method
# Aurora kinase C (Homo sapiens), sequence (Q9UQB9 whole entry, the tested form may be a part): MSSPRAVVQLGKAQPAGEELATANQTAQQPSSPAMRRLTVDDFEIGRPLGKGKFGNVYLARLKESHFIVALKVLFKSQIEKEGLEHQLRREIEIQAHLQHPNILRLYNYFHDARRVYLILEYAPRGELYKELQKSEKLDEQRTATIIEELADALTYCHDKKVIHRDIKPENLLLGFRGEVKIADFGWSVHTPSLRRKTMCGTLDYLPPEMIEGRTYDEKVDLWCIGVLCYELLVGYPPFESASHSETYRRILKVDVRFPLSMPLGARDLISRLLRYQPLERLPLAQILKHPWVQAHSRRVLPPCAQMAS
# [6] = molecular target: Bone morphogenetic protein receptor type-2 (Homo sapiens) (UniProt Q13873); assay: Inhibition of recombinant human BMPR2 (172 to 734 residues) at 10 uM using myelin basic protein as substrate measured after 120 mins in presence of [gamma33P]ATP by scintillation counting method
# Bone morphogenetic protein receptor type-2 (Homo sapiens), sequence (Q13873 whole entry, the tested form may be a part): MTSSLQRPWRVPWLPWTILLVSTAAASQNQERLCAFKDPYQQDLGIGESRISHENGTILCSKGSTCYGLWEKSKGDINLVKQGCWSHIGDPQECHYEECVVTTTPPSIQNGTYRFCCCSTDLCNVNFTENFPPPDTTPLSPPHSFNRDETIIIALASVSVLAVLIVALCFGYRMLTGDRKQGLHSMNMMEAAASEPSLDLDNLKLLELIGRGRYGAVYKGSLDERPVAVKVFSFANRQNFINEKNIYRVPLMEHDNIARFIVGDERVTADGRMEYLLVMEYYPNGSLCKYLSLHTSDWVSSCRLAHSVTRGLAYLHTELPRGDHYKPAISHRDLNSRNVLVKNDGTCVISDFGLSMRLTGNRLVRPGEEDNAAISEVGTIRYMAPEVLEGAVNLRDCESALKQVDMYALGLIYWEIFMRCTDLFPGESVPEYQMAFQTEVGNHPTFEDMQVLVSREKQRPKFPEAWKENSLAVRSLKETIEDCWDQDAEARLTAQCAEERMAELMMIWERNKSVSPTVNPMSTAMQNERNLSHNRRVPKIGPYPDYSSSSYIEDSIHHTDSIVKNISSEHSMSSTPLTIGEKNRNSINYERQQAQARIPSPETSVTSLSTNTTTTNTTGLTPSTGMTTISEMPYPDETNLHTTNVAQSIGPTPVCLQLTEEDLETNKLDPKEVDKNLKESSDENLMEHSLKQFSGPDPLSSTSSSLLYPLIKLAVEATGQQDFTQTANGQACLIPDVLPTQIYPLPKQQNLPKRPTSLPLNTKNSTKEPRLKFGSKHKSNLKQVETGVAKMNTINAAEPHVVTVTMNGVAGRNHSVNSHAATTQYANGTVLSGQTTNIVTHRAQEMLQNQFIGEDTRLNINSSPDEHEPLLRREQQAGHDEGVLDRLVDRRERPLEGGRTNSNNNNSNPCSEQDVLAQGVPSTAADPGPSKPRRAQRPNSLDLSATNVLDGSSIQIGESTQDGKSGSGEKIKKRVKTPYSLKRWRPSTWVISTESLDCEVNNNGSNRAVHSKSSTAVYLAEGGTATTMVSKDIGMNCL
# [7] = molecular target: Transient receptor potential cation channel subfamily M member 7 (Homo sapiens) (UniProt Q96QT4); assay: Inhibition of recombinant human CHAK1 (1180 to end residues) at 10 uM using myelin basic protein as substrate measured after 40 mins in presence of [gamma33P]ATP by scintillation counting method
# [8] = molecular target: Dual specificity protein kinase CLK1 (Homo sapiens) (UniProt P49759); assay: Inhibition of recombinant human CLK1 (130 to end residues) at 10 uM using ERMRPRKRQGSVRRRV as substrate measured after 40 mins in presence of [gamma33P]ATP by scintillation counting method
# Dual specificity protein kinase CLK1 (Homo sapiens), sequence (P49759 whole entry, looked up): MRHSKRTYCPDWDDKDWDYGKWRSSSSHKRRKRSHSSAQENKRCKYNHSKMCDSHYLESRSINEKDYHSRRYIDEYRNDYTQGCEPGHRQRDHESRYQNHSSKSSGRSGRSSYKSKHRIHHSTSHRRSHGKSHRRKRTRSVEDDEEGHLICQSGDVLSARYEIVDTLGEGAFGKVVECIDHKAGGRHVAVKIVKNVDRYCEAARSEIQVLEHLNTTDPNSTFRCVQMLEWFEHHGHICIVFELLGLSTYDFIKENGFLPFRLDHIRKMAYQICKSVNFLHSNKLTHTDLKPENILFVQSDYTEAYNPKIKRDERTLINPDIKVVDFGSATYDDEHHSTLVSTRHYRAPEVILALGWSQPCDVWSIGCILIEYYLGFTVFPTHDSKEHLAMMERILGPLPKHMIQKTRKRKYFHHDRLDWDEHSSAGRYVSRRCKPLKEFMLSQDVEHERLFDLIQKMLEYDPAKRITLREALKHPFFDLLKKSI
# [9] = molecular target: Proto-oncogene tyrosine-protein kinase Src (Homo sapiens) (UniProt P12931); assay: Inhibition of recombinant full-length human SRC at 10 uM using Cdc2 peptide as substrate measured after 40 mins in presence of [gamma33P]ATP by scintillation counting method
# Proto-oncogene tyrosine-protein kinase Src (Homo sapiens), sequence (P12931 2-536 limits assumed): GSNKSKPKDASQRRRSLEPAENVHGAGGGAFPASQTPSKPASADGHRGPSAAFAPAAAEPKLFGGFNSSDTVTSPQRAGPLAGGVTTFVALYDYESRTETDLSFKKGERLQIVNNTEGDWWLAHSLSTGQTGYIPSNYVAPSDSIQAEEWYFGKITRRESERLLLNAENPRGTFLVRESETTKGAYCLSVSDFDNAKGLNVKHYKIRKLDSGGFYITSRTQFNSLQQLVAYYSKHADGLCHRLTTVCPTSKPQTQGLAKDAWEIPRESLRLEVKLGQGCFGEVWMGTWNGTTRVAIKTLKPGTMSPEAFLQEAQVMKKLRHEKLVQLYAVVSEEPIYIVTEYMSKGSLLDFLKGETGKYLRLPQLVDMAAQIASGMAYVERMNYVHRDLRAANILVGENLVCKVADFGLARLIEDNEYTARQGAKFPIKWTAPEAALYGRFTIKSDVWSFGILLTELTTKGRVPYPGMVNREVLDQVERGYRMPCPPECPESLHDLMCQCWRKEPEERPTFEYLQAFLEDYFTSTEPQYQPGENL
# [10] = molecular target: Death-associated protein kinase 1 (Homo sapiens) (UniProt P53355); assay: Inhibition of recombinant human DAPK1 (1 to 296 residues) at 10 uM using KKLNRTLSFAEPG as substrate measured after 40 mins in presence of [gamma33P]ATP by scintillation counting method
# [11] = molecular target: Dual specificity tyrosine-phosphorylation-regulated kinase 2 (Homo sapiens) (UniProt Q92630); assay: Inhibition of recombinant full-length human DYRK2 at 10 uM using casein as substrate measured after 40 mins in presence of [gamma33P]ATP by scintillation counting method
# Dual specificity tyrosine-phosphorylation-regulated kinase 2 (Homo sapiens), sequence (Q92630 whole entry): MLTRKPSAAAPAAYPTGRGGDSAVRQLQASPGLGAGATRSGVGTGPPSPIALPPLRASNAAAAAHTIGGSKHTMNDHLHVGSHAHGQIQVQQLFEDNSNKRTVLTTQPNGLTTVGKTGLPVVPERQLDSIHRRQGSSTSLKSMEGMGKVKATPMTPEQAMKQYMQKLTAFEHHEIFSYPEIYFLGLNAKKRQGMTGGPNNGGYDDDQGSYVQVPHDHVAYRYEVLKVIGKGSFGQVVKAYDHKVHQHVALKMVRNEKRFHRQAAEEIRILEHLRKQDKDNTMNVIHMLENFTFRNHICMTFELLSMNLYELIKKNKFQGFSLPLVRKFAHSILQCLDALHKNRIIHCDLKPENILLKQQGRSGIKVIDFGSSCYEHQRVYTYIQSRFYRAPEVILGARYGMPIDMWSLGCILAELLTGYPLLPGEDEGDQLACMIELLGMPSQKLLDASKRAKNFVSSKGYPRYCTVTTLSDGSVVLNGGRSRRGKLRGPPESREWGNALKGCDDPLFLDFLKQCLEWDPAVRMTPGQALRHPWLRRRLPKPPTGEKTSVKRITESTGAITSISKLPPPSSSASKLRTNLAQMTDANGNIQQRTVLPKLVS
# [12] = molecular target: Dual specificity tyrosine-phosphorylation-regulated kinase 3 (Homo sapiens) (UniProt O43781); assay: Inhibition of recombinant full-length human DYRK3 at 10 uM using RRRFRPASPLRGPPK as substrate measured after 40 mins in presence of [gamma33P]ATP by scintillation counting method
# [13] = molecular target: Ephrin type-B receptor 3 (Homo sapiens) (UniProt P54753); assay: Inhibition of recombinant human EphB3 (599 to 920 residues) at 10 uM using poly (Glu, Tyr) 4:1 as substrate measured after 40 mins in presence of [gamma33P]ATP by scintillation counting method
# [14] = molecular target: Vascular endothelial growth factor receptor 1 (Homo sapiens) (UniProt P17948); assay: Inhibition of recombinant human Flt1 (783 to end residues) at 10 uM using KKKSPGEYVNIEFG as substrate measured after 40 mins in presence of [gamma33P]ATP by scintillation counting method
# [15] = molecular target: Serine/threonine-protein kinase haspin (Homo sapiens) (UniProt Q8TF76); assay: Inhibition of recombinant human haspin (471 to end residues) at 10 uM using RARTLSFAEPG as substrate measured after 40 mins in presence of [gamma33P]ATP by scintillation counting method
# [16] = molecular target: Tyrosine-protein kinase JAK3 (Homo sapiens) (UniProt P52333); assay: Inhibition of recombinant human JAK3 (781 to end residues) at 10 uM using GGEEEEYFELVKKKK as substrate measured after 40 mins in presence of [gamma33P]ATP by scintillation counting method
# Tyrosine-protein kinase JAK3 (Homo sapiens), sequence (P52333 whole entry, the tested form may be a part): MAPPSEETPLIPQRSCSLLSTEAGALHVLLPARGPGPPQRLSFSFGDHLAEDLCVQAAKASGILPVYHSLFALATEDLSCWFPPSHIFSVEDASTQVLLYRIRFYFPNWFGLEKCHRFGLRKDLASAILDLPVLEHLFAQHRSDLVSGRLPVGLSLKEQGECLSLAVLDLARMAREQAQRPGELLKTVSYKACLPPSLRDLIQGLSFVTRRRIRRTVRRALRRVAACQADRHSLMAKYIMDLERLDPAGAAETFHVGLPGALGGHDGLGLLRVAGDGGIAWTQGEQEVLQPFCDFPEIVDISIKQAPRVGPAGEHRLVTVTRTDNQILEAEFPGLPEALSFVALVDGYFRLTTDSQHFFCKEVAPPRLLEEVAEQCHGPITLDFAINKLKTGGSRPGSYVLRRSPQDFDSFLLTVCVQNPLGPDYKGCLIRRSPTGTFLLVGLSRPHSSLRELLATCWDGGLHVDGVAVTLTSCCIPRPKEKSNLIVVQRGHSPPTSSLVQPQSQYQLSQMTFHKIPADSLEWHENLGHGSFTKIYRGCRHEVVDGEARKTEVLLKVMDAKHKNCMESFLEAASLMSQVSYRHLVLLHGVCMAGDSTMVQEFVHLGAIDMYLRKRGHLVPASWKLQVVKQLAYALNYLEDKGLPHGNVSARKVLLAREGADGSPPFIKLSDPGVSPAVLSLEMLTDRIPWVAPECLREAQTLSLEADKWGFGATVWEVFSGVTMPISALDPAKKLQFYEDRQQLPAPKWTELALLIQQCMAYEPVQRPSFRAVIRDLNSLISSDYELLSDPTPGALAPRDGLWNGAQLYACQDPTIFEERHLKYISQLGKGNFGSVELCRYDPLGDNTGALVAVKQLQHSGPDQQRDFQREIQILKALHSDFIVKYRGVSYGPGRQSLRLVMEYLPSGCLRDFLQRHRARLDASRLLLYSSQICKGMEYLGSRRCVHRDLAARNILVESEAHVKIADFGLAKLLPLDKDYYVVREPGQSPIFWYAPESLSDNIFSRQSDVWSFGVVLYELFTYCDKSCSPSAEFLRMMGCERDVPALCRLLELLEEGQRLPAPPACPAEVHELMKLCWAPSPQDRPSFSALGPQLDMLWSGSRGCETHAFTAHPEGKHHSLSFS
# [17] = molecular target: Serine/threonine-protein kinase MRCK beta (Homo sapiens) (UniProt Q9Y5S2); assay: Inhibition of recombinant human MRCKbeta (1 to 473 residues) at 10 uM using KKRNRTLTV as substrate measured after 40 mins in presence of [gamma33P]ATP by scintillation counting method
# [18] = molecular target: FKBP12A/mTOR (Homo sapiens) (UniProt P62942+P42345); assay: Inhibition of recombinant full-length human mTOR/FKBP12 at 10 uM measured after 40 mins in presence of [gamma33P]ATP by scintillation counting method; format: protein-complex assay
# [19] = molecular target: Myosin-IIIb (Homo sapiens) (UniProt Q8WXR4); assay: Inhibition of recombinant full-length human MYO3B (1 to 326 residues) at 10 uM using RLGRDKYKTLRQIRQ as substrate measured after 40 mins in presence of [gamma33P]ATP by scintillation counting method
# [20] = molecular target: Serine/threonine-protein kinase Nek7 (Homo sapiens) (UniProt Q8TDX7); assay: Inhibition of recombinant human NEK7 (2 to end residues) at 10 uM using FLAKSFGSPNRAYKK as substrate measured after 40 mins in presence of [gamma33P]ATP by scintillation counting method
# Serine/threonine-protein kinase Nek7 (Homo sapiens), sequence (Q8TDX7 whole entry, looked up): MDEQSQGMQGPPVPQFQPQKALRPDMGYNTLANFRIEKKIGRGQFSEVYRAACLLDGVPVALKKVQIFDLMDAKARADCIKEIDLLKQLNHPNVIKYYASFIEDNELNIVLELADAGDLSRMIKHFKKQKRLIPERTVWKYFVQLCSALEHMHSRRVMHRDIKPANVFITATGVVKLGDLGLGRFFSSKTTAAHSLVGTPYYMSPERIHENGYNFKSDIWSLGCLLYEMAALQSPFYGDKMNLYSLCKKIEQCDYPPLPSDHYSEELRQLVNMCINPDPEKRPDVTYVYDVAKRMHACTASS
# [21] = molecular target: Interferon-induced, double-stranded RNA-activated protein kinase (Homo sapiens) (UniProt P19525); assay: Inhibition of recombinant human PKR (252 to end residues) at 10 uM using RSRSRSRSRSRSRSR as substrate measured after 40 mins in presence of [gamma33P]ATP by scintillation counting method
# Interferon-induced, double-stranded RNA-activated protein kinase (Homo sapiens), sequence (P19525 whole entry): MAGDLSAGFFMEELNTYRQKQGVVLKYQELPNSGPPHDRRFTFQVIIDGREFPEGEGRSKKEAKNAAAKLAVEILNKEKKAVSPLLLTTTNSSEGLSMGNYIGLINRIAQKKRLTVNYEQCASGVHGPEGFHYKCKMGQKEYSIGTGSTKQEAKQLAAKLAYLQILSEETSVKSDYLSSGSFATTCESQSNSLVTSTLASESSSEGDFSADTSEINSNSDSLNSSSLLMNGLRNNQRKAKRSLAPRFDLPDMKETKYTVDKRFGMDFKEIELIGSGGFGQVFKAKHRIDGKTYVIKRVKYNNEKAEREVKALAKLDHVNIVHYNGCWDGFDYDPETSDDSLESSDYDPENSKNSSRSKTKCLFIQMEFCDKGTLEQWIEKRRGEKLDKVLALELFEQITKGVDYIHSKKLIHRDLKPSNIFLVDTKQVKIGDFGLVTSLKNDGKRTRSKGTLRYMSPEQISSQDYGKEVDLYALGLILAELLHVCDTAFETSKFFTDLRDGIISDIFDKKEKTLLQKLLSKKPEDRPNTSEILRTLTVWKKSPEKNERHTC
smiles,measurement,setting,value
CN1C[C@H](Nc2nc3cc[nH]c3c(=O)n2C)C[C@H](c2ccc3c(c2)OCCO3)C1,Kd,[1],917 nM
same,Activity,[2],Active
same,Activity,Peregrin (Homo sapiens),Active
same,Activity,[3],inactive
same,inhibition,Mus musculus,inactive
same,half-life,[4],90.6 min
same,inhibition,[5],inactive
same,inhibition,[6],inactive
same,inhibition,[7],inactive
same,inhibition,[8],inactive
same,inhibition,[9],inactive
same,inhibition,[10],inactive
same,inhibition,[11],inactive
same,inhibition,[12],inactive
same,inhibition,[13],inactive
same,inhibition,[14],inactive
same,inhibition,[15],inactive
same,inhibition,[16],inactive
same,inhibition,[17],inactive
same,inhibition,[18],inactive
same,inhibition,[19],inactive
same,inhibition,[20],inactive
same,inhibition,[21],inactive
